For assay [1], the target named is T1, 4-hydroxy-tetrahydrodipicolinate synthase 2, chloroplastic (Arabidopsis thaliana, UniProt Q9FVC8).
T1 sequence (Q9FVC8 whole entry): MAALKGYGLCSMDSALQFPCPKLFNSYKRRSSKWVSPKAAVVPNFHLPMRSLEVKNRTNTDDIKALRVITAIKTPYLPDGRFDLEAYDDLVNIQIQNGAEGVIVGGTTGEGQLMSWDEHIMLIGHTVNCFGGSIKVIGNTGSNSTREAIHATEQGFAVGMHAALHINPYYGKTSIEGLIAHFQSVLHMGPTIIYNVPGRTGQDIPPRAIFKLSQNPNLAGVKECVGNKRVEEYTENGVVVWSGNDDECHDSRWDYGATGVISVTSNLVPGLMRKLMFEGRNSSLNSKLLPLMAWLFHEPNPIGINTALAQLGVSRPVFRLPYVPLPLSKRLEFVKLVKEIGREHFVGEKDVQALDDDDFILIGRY
The assay is described as follows: Inhibition of Arabidopsis thaliana DHDPS2. A digest of the protocol:
(§1)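 Coupled DHDPS–DHDPR assay with final 250 mM HEPES pH 8.0, 0.2 mM NADPH, 1 mM pyruvate, 0.125 mM ASA, 0.0009 mM E. coli DHDPR, 0.00008 mM DHDPS, 0.05% Tween 20 and varied inhibitor. Enzymes, pyruvate, buffer and NADPH were held at 30 °C for 12 min, then ASA was added. NADPH oxidation was followed at 340 nm and 30 °C. Initial rates came from the linear A340 slope, run in triplicate, and were used for IC50.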

For assay [2], the target named is T2, 4-hydroxy-tetrahydrodipicolinate synthase 1, chloroplastic (Arabidopsis thaliana, UniProt Q9LZX6).
T2 sequence (Q9LZX6 whole entry): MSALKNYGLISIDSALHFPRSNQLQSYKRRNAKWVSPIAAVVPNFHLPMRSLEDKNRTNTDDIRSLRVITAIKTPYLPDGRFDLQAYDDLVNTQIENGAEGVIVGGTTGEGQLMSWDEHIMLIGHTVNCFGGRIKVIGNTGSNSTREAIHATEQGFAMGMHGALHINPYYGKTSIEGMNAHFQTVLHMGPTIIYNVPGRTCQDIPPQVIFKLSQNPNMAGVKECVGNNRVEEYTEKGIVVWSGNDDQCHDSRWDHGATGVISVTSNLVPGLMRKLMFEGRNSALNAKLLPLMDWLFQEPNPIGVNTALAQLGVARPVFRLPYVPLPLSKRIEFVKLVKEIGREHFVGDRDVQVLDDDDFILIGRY
Nature of the assay: Inhibition of Arabidopsis thaliana DHDPS1. A digest of the protocol: as §1

Assay [3] can be described thus: Inhibition of Escherichia coli DHDPS using ASA as substrate assessed as NADPH oxidation to NADP+ preincubated with compound for 12 mins in the presence of NADPH followed by substrate addition by UV/Vis spectrophotometric analysis. A digest of the protocol: as §1

SMILES strings stand for the structures.

As usually defined, the IC50 is the concentration at which inhibition is half-maximal. Regarding `COc1ccc(/C=C2\SC(=O)N([C@H](C[C@@H](C(=O)O)N3C(=O)S/C(=C\c4ccc(OC)cc4)C3=O)C(=O)O)C2=O)cc1`, the IC50 in assay [1] stood at 33.9 µM; in assay [2] it was 35.6 µM; in assay [3], 9.95 µM. `CCOC(=O)C(Br)CCC(Br)C(=O)OCC` (stereo unspecified): in assay [3], the IC50 is 77.4 µM. Turning to `COc1ccc(/C=C2\SC(=O)N([C@@H](CC[C@@H](C(=O)O)N3C(=O)S/C(=C\c4ccc(OC)cc4)C3=O)C(=O)O)C2=O)cc1` (racemic), in assay [3], the half-maximal inhibitory concentration (IC50) was determined as 19.7 µM. The same measure, in the same setting: then `COc1ccc(/C=C2\SC(=O)N(C(CCCC(C(=O)O)N3C(=O)S/C(=C\c4ccc(OC)cc4)C3=O)C(=O)O)C2=O)cc1` (stereo unspecified), with 40.6 µM.

Consider `COc1ccc(/C=C2\SC(=O)N(CC(=O)O)C2=O)cc1`, for which the IC50 turned out to be 66 µM in assay [1], 66.2 µM in assay [2] and 47 µM in assay [3].

On to `COc1ccc(/C=C2\SC(=O)N([C@H](C[C@H](C(=O)O)N3C(=O)S/C(=C\c4ccc(OC)cc4)C3=O)C(=O)O)C2=O)cc1` (racemic), for which, in assay [3], the 50% inhibitory concentration (IC50) worked out at 30.4 µM. Take `COc1ccc(/C=C2\SC(=O)N([C@H](CC[C@@H](C(=O)O)N3C(=O)S/C(=C\c4ccc(OC)cc4)C3=O)C(=O)O)C2=O)cc1`: the IC50 in assay [3] is 42 µM.

The values are drawn from ChEMBL document CHEMBL5356938, “Enhancing allosteric inhibition of dihydrodipicolinate synthase through the design and synthesis of novel dimeric compounds” (RSC Med Chem, 2023).
